Key:
[1] = 13C NMR of stability / Schiff base formation by the free glyoxal inhibitor; assay type: physicochemical
trypsin [2] = target: T1, trypsin (Bos taurus, UniProt P00760); assay type: biochemical; conditions: pH 7.2
T1 sequence (P00760 24-246): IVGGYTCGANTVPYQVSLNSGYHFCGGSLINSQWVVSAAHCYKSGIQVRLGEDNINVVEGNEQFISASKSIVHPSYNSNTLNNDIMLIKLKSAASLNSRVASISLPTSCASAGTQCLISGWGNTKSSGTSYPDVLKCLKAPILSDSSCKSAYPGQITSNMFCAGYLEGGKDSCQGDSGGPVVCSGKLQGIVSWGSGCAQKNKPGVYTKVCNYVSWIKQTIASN
Procedure, shortened: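 Trypsin (78% active by p-nitrophenyl p-guanidobenzoate titration) hydrolysing α-N-benzoyl-L-arginine-p-nitroanilide at 25 °C, [S0] ≪ KM, in 0.1 M buffers (potassium phosphate at pH 7.2; sodium acetate at pH 5.0). At pH 7.2: 88.0 μM substrate, 0.17 μM trypsin, 3.3% DMSO. Inhibitor was added last. Initial rates were taken within 0.5–1 min and fitted to d[P]/dt = vo·Ki/([I]+Ki), ≥3 determinations. Effective molarity = KHK(obs)/KH1.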

[3] = Hydration constants by quantitative 13C NMR; assay type: physicochemical; conditions: pH 3.0, 13C NMR
trypsin [4] = target: T1, trypsin; test: 13C NMR of trypsin catalysed breakdown of bound glyoxal inhibitor; assay type: biochemical; conditions: pH 7.2, in the presence of trypsin

Question: For NCCCC[C@H](NC(=O)OCc1ccccc1)[13C](=O)C=O [Z-Lys-^13COCHO], which “Half life of Schiff base formation allowing for pH 7.0 instead of 7.2” value ([1]; corrected to pH 7.2) is on record?
Answer: 14.5 h

Question: What about the “Half life of Schiff base formation” value ([1]; pH 7.0) of the same compound?
Answer: 23.0 h

Question: What about the “1st order rate constant of Schiff base formation” value (“1st order rate constant” for short) ([1]; pH 7.0, 25 °C, 20 mM potassium phosphate buffer) of the same compound?
Answer: 0.030±0.004 h^−^1

Question: For NC(N)=NCCC[C@H](NC(=O)OCc1ccccc1)C(=O)O [Z-Arg-COOH], which “Tighter binding than Z-Lys-COOH” value (trypsin [2]) is on record?
Answer: ~ 2 fold

Question: Which “Stability of NMR signals” value ([1]; pH 3.0, 64 h at 25 °C) does the source give for NCCCC[C@H](NC(=O)OCc1ccccc1)C(=O)[13CH]=O [Z-Lys-CO^13CHO] here?
Answer: no change in the intensity of the NMR signals

Question: What about the “t1/2 of decrease of inhibitor signals on storage” value ([1]; pH 3, storage ~1 year) of the same compound?
Answer: 1850 ± 228 h

Question: And the “Half life of Schiff base formation” value ([1]; pH 7.2, 25 °C)?
Answer: 11.2 h

Question: And the “1st order rate constant” value ([1]; pH 7.2, 25 °C, 20 mM potassium phosphate buffer)?
Answer: 0.062 ± 0.016 h⁻¹

Question: What about the “Half life of Schiff base formation” value ([1]; pH 10.4) of the same compound?
Answer: 0.15 h

Question: And the “1st order rate constant” value ([1]; pH 10.4, 20 mM sodium bicarbonate buffer)?
Answer: 4.7 ± 0.7 h⁻¹

Question: What about the “KH1obs, glyoxal aldehyde carbon” value [3] of the same compound?
Answer: 97±7

Question: And the “t1/2 of conversion of trypsin-bound inhibitor to α-hydroxycarboxylic acid” value (trypsin [4])?
Answer: 2.9 h

Source: publication PMC5600458 (Biochemistry and Biophysics Reports, 2016)
